According to ChEMBL document CHEMBL4428057, “Discovery, Synthesis, and Evaluation of 2,4-Diaminoquinazolines as a Novel Class of Pancreatic β-Cell-Protective Agents against Endoplasmic Reticulum (ER) Stress” (J Med Chem, 2016):
Activity calls are given as the source filed them. The rule behind the calls is not given here.

How the values were obtained:
Pancreatic beta cell = assay: Decrease in tunicamycin induced apoptosis in human Beta cells assessed as […] insulin cells level at 10 uM after 48 hrs by TUNEL staining based confocal microscopy (reference value: 15%); type: functional; design: scale not given: the % may be the effect or the level left
INS1 [1] = assay: Suppression of tunicamycin impaired glucose-stimulated insulin secretion in rat INS-1 cells at 10 to 20 uM preincubated for 24 hrs followed by 25 mM glucose addition for 1 hr by ELISA; type: functional, cell-based
How it was run: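 INS-1 cells in 96-well plates given Tm 0.1 µg/mL plus compound for 24 h, preincubated 1 h in KRBH (pH 7.4, 2% BSA) with 2.5 mM glucose, then 1 h in 2.5 or 25 mM glucose. Secreted insulin by ELISA, corrected for total protein (Bradford); 2.5 mM glucose without Tm set to 1.0.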

INS1 [2] = assay: Reversal of tunicamycin-induced suppression of PDX1 mRNA levels in rat INS-1 cells at 20 uM after 24 hrs by qRT-PCR method; type: functional, cell-based
How it was run: (§1)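 INS-1 cells (4×10^5/well, 6-well plates) given Tm 0.1 µg/mL ± compound 20 µM or DMSO for 24 h. INS1, INS2, PDX1 and MafA mRNA measured by qRT-PCR with rat primers. Means of 3 replicate wells, representative of 3 independent experiments; SD.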

INS1 [3] = assay: Protection against BFA induced endoplasmic reticulum stress in rat INS-1 cells assessed as increase in cell viability at 20 uM after 72 hrs by CellTiter-Glo assay; type: functional, cell-based
How it was run: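 INS-1 cells at 3×10^3/well (384-well) treated with brefeldin A 0.2 µg/mL ± compound 20 µM or DMSO for 72 h. Viability read as intracellular ATP by CellTiter-Glo luminescence. Means of 3 replicate wells, representative of 3 independent experiments; SD.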

[4] = biological target: T1, Eukaryotic translation initiation factor 2-alpha kinase 3 (Rattus norvegicus) (UniProt Q9Z1Z1); assay: Inhibition of PERK pathway in rat INS-1 cells assessed as reduction in tunicamycin induced ATF4 protein levels at 20 uM after 2 to 24 hrs by Western blot analysis; type: cell-based
T1 sequence (whole entry): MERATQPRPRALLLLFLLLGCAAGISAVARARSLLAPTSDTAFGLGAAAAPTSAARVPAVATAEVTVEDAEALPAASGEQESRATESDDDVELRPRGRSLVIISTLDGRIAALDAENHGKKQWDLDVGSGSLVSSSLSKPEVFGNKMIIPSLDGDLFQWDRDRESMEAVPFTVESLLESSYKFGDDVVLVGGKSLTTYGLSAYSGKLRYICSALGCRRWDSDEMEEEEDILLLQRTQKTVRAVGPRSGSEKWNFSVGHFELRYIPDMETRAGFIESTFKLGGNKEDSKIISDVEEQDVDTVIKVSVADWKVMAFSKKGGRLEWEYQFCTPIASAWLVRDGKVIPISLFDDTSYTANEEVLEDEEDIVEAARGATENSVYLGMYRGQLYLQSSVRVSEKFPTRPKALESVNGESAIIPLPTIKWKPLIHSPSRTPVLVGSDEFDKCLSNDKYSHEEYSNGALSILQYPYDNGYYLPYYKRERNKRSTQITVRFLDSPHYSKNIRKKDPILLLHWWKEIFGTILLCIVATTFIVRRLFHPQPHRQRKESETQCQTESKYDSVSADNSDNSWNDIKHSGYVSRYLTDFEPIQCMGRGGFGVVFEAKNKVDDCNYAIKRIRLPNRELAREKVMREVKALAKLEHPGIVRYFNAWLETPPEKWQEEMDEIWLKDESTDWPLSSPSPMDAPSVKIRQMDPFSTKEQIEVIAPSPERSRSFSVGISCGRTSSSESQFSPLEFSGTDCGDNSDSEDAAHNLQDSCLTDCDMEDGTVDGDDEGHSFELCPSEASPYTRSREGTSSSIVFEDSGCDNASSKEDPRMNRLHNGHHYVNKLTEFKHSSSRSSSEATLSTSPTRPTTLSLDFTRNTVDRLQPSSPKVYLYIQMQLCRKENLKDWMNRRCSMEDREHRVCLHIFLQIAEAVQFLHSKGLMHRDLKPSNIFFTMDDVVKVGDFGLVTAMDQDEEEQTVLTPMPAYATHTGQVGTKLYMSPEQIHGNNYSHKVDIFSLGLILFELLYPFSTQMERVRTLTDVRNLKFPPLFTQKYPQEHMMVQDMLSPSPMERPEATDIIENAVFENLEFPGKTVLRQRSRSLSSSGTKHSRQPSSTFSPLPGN
How it was run: (§2)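 Western blots of INS-1 cells (8×10^5/60-mm dish) treated with Tm 0.1 µg/mL ± compound 20 µM or DMSO for the indicated times. Lysates with EDTA and phosphatase inhibitors; 20 µg protein on 7% SDS-PAGE, PVDF. Primary antibodies at 1:1000 against ATF4, CHOP, cleaved caspase 3 or PARP; α-tubulin loading control; HRP secondaries. Representative of 3 experiments.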

INS1 [5] = assay: Protection against tunicamycin induced endoplasmic reticulum stress in rat INS-1 cells assessed as increase in cell viability at 20 uM after 24 hrs by live-cell phase-contrast image analysis; type: functional, cell-based
How it was run: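 INS-1 cells treated with or without Tm 0.1 µg/mL in the presence of compound 20 µM or DMSO for 24 h; live-cell phase-contrast images acquired at 10× magnification.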

Rattus norvegicus = species on record: Rattus norvegicus; assay: Inhibition of IRE1alpha in rat INS-1 cells assessed as suppression of tunicamycin induced spliced XBP1 mRNA levels at 20 uM after 4 to 24 hrs in by qRT-PCR method; type: cell-based
How it was run: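 Spliced XBP1 mRNA in INS-1 cells (4×10^5/well, 6-well plates) measured by qRT-PCR with splicing-specific primers after Tm 0.1 µg/mL ± compound 20 µM or DMSO for the indicated times. Expressed as fold-increase over untreated control; 3 replicate wells, representative of 3 experiments, SD.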

INS1 [6] = assay: Reversal of tunicamycin suppressed INS2 mRNA levels in rat INS-1 cells at 20 uM after 24 hrs by qRT-PCR method; type: functional, cell-based; how it was run: as §1
INS1 [7] = assay: Reversal of tunicamycin-induced suppression of MafA mRNA levels in rat INS-1 cells at 20 uM after 24 hrs by qRT-PCR method; type: functional, cell-based; how it was run: as §1
INS1 [8] = assay: Protection against tunicamycin induced endoplasmic reticulum stress in rat INS-1 cells assessed as increase in cell viability at 5 uM after 72 hrs by CellTiter-Glo assay; type: functional, cell-based
[9] = biological target: T1, Eukaryotic translation initiation factor 2-alpha kinase 3 (Rattus norvegicus); assay: Inhibition of PERK pathway in rat INS-1 cells assessed as reduction in tunicamycin induced CHOP protein levels at 20 uM after 2 to 24 hrs by Western blot analysis; type: cell-based; how it was run: as §2
INS1 [10] = assay: Protection against tunicamycin induced endoplasmic reticulum stress in rat INS-1 cells assessed as increase in cell viability after 3 days by CellTiter-Glo assay; type: functional, cell-based; conditions: INS1, 72 h
How it was run: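 INS-1 cells at 3×10^3/well (384-well) co-treated with Tm 0.1 µg/mL and compound for 72 h; CellTiter-Glo ATP luminescence. Activity is % rescue, with Tm alone = 0% and DMSO without Tm = 100%. EC50 from ten 2-fold serial dilutions by curve fit; triplicate.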

Question: For `COc1ccc(CNc2nc(N3CCCCC3CO)nc3ccccc23)cc1` (racemic), which Activity (Pancreatic beta cell) is on record?
Answer: Its Activity is 3.5%.

Question: And the Activity (INS1 [1])?
Answer: The Activity was “Active”.

Question: And the Activity (INS1 [2])?
Answer: Its Activity is “Active”.

Question: And the Activity (INS1 [3])?
Answer: Its Activity is “Active”.

Question: What about the inhibition [4] of the same compound?
Answer: Its inhibition is “Active”.

Question: What about the Activity (INS1 [5]) of the same compound?
Answer: Its Activity is “Active”.

Question: And the inhibition (Rattus norvegicus)?
Answer: The inhibition was “Active”.

Question: And the Activity (INS1 [6])?
Answer: The Activity was “Active”.

Question: What about the Activity (INS1 [7]) of the same compound?
Answer: The Activity was “Active”.

Question: And the Activity (INS1 [8])?
Answer: The Activity was “Active”.

Question: And the inhibition [9]?
Answer: The inhibition was “Active”.

Question: What about the EC50 (INS1 [10]) of the same compound?
Answer: Its EC50 is 560 nM.
